Source: ChEMBL document CHEMBL1759933, “Synthesis, human monoamine oxidase inhibitory activity and molecular docking studies of 3-heteroarylcoumarin derivatives” (Eur J Med Chem, 2011)

Assays:
Homo sapiens = species: Homo sapiens; test: Selectivity index, ratio of IC50 for human recombinant MAO-A to IC50 for human recombinant MAO-B
Outline: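 SI is IC50(hMAO-A)/IC50(hMAO-B), from IC50s measured by Amplex Red/HRP fluorimetry of p-tyramine-driven H2O2 with baculovirus-expressed human isoforms (mean of five experiments each). Where no MAO-A IC50 was reached, the highest concentration tested was taken as that IC50.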

[1] = biological target: T1, Amine oxidase [flavin-containing] B (Homo sapiens, UniProt P27338); test: Inhibition of human recombinant MAO-B expressed in BTI-TN-5B1-4 cells assessed as H2O2 production using para-tyramine substrate by fluorimetric method; type: cell-based
T1 sequence (P27338 whole entry): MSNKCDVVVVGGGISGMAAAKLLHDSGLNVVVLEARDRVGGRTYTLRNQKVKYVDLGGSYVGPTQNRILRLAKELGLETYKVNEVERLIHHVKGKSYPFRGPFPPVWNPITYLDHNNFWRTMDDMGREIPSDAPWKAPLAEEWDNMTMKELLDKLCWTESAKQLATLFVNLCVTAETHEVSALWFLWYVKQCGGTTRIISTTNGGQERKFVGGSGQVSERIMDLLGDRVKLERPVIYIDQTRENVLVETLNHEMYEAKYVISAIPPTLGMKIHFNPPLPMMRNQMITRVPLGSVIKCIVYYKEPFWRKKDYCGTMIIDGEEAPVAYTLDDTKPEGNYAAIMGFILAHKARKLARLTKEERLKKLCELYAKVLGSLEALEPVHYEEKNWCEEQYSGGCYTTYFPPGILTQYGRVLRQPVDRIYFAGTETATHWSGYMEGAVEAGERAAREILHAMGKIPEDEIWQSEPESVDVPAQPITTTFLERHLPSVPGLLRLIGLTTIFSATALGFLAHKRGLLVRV

[2] = biological target: T2, Amine oxidase [flavin-containing] A (Homo sapiens, UniProt P21397); test: Inhibition of human recombinant MAO-A expressed in BTI-TN-5B1-4 cells assessed as H2O2 production using para-tyramine substrate at 100 uM by fluorimetric method; type: cell-based; settings: bti-tn-5b1-4, 100 µM
T2 sequence (P21397 whole entry): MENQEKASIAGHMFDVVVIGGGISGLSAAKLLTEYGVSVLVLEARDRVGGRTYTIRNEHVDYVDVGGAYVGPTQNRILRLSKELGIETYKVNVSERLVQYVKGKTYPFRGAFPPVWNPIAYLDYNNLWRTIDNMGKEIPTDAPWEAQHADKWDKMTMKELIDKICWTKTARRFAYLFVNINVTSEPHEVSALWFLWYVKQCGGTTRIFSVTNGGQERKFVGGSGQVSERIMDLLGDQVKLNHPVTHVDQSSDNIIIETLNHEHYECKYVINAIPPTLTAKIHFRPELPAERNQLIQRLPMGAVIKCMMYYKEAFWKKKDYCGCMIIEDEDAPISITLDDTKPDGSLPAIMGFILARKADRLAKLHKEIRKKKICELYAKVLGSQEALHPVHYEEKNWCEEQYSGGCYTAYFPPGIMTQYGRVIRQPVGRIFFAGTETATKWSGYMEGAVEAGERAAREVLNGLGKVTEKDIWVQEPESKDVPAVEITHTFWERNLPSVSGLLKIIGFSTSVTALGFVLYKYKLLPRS

[3] = biological target: T2, Amine oxidase [flavin-containing] A; test: Inhibition of human recombinant MAO-A expressed in BTI-TN-5B1-4 cells assessed as H2O2 production using para-tyramine substrate by fluorimetric method; type: cell-based
[4] = biological target: T1, Amine oxidase [flavin-containing] B; test: Inhibition of human recombinant MAO-B expressed in BTI-TN-5B1-4 cells assessed as H2O2 production using para-tyramine substrate at 100 uM by fluorimetric method; type: cell-based; settings: bti-tn-5b1-4, 100 µM

Compound | Ratio IC50 (Homo sapiens) | IC50 [1] [nM] | inhibition (INH) [2] | IC50 [3] [nM] | inhibition (INH) [4]
O=c1oc2ccccc2cc1-c1c[nH]c2ccccc12 | > 52 | 1920 | Not Active | – | –
COc1ccc2oc(=O)c(-c3cccs3)cc2c1 | > 158 | 634 | Not Active | – | –
COc1ccc2cc(-c3ccsc3)c(=O)oc2c1 | > 75 | 55.6 | – | 4160 | –
COc1ccc2cc(-c3cccs3)c(=O)oc2c1 | > 380 | 263 | Not Active | – | –
COc1cc(OC)c2cc(-c3cccs3)c(=O)oc2c1 | – | – | Not Active | – | Not Active
COc1cc(OC)c2cc(-c3c[nH]c4ccccc34)c(=O)oc2c1 | – | – | Not Active | – | Not Active
O=c1oc2ccccc2cc1-c1cccs1 | > 15 | 6370 | Not Active | – | –
COc1cc(OC)c2cc(-c3ccsc3)c(=O)oc2c1 | – | – | Not Active | – | Not Active
COc1ccc2oc(=O)c(-c3ccsc3)cc2c1 | > 428 | 234 | Not Active | – | –
O=c1oc2ccccc2cc1-c1ccsc1 | > 7.5 | 13300 | Not Active | – | –
COc1ccc2oc(=O)c(-c3c[nH]c4ccccc34)cc2c1 | – | – | Not Active | – | Not Active
COc1ccc2cc(-c3c[nH]c4ccccc34)c(=O)oc2c1 | > 210 | 46 | – | 9670 | –
